In brackets after ≈: the same amount, converted by molar mass.
Tests used:
Type in all cases: functional
Staphylococcus aureus [1] = test: In vitro antibacterial activity against Staphylococcus aureus CMX 686B
Summary of the method: (§1)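 Agar dilution MIC: strains grown overnight in brain-heart infusion broth at 36 °C; test compound stock 2000 µg/mL serially diluted 2-fold into BHI agar for final 200 to 0.005 µg/mL; plates inoculated with about 10⁴ organisms, incubated 36 °C for 18 h. MIC (µg/mL) taken as lowest concentration giving no visible growth; ciprofloxacin run side by side as reference.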

Staphylococcus aureus [2] = test: In vitro antibacterial activity against Staphylococcus aureus ATCC 6538P; summary of the method: as §1
Streptococcus pyogenes = test: In vitro antibacterial activity against Streptococcus pyogenes 930; summary of the method: as §1
Pseudomonas aeruginosa [3] = test: In vitro antibacterial activity against Pseudomonas aeruginosa K799/WT; summary of the method: as §1
Streptococcus agalactiae = test: In vitro antibacterial activity against Streptococcus agalactiae CMS 508; summary of the method: as §1
Escherichia coli = test: In vitro antibacterial activity against Escherichia coli Juhl; summary of the method: as §1
Staphylococcus aureus [4] = test: In vitro antibacterial activity against Staphylococcus aureus A5177; summary of the method: as §1
Staphylococcus aureus [5] = test: In vitro antibacterial activity against Staphylococcus aureus 45; summary of the method: as §1
Klebsiella aerogenes = test: In vitro antibacterial activity against Enterobacter aerogenes ATCC 13048; summary of the method: as §1
Enterococcus faecium = test: In vitro antibacterial activity against Streptococcus faecium ATCC 8043; summary of the method: as §1
Streptococcus equinus = test: In vitro antibacterial activity against Streptococcus bovis A5169; summary of the method: as §1
Acinetobacter = test: In vitro antibacterial activity against Acinetobacter CMX 669; summary of the method: as §1
Pseudomonas aeruginosa [6] = test: In vitro antibacterial activity against Pseudomonas aeruginosa 5007; summary of the method: as §1
[7] = test system: Staphylococcus epidermidis; test: In vitro antibacterial activity against Staphylococcus epidermidis 3519; summary of the method: as §1
Klebsiella pneumoniae = test: In vitro antibacterial activity against Klebsiella pneumoniae 8045; summary of the method: as §1

Row | Compound | MIC (Staphylococcus aureus [1]) [µg/mL] | MIC (Staphylococcus aureus [2]) [µg/mL] | MIC (Streptococcus pyogenes) [µg/mL] | MIC (Pseudomonas aeruginosa [3]) [µg/mL] | MIC (Streptococcus agalactiae) [µg/mL] | MIC (Escherichia coli) [µg/mL] | MIC (Staphylococcus aureus [4]) [µg/mL] | MIC (Staphylococcus aureus [5]) [µg/mL] | MIC (Klebsiella aerogenes) [µg/mL] | MIC (Enterococcus faecium) [µg/mL] | MIC (Streptococcus equinus) [µg/mL] | MIC (Acinetobacter) [µg/mL] | MIC (Pseudomonas aeruginosa [6]) [µg/mL] | MIC [7] [µg/mL] | MIC (Klebsiella pneumoniae) [µg/mL]
1 | CCn1cc(C(=O)O)c(=O)c2cc(F)c(C3=NCCCO3)cc21 | 50 (≈ 157 µM) | 50 (≈ 157 µM) | > 100 | > 100 | > 100 | 50 (≈ 157 µM) | > 100 | > 100 | > 100 | > 100 | > 100 | > 100 | > 100 | > 100 | 25 (≈ 78.5 µM)
2 | CCn1cc(C(=O)O)c(=O)c2cc(F)c(-c3coc(N)n3)cc21 | 12.5 (≈ 39.4 µM) | 12.5 (≈ 39.4 µM) | 100 (≈ 315 µM) | > 100 | 100 (≈ 315 µM) | 50 (≈ 158 µM) | 25 (≈ 78.8 µM) | 50 (≈ 158 µM) | 50 (≈ 158 µM) | > 100 | > 100 | > 100 | > 100 | 50 (≈ 158 µM) | 25 (≈ 78.8 µM)
3 | CCn1cc(C(=O)O)c(=O)c2cc(F)c(-c3coc(C)n3)cc21 | 0.78 (≈ 2.47 µM) | 1.56 (≈ 4.93 µM) | 100 (≈ 316 µM) | 50 (≈ 158 µM) | 50 (≈ 158 µM) | 6.2 (≈ 19.6 µM) | 3.1 (≈ 9.8 µM) | 3.1 (≈ 9.8 µM) | 50 (≈ 158 µM) | 100 (≈ 316 µM) | 100 (≈ 316 µM) | 12.5 (≈ 39.5 µM) | 50 (≈ 158 µM) | 3.1 (≈ 9.8 µM) | 3.1 (≈ 9.8 µM)
4 | CCn1cc(C(=O)O)c(=O)c2cc(F)c(C(=O)O)cc21 | > 100 | > 100 | > 100 | > 100 | > 100 | > 100 | > 100 | > 100 | > 100 | > 100 | > 100 | > 100 | > 100 | > 100 | > 100
5 | CCn1cc(C(=O)O)c(=O)c2cc(F)c(C(=O)NCCO)cc21 | > 100 | > 100 | > 100 | > 100 | > 100 | 50 (≈ 155 µM) | > 100 | > 100 | > 100 | > 100 | > 100 | > 100 | > 100 | > 100 | 50 (≈ 155 µM)

Source: ChEMBL document CHEMBL1125111, “The synthesis and antibacterial activities of quinolones containing five- and six-membered heterocyclic substituents at the 7-position” (1990)
